Tested on: Fibroblast
Experiment: Multiplex assay against human fibroblast
Type: toxicity, cell-based
In short: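 Imaging took place on a CQ1 microscope at 37°C and 5% CO2 once compound had been added to live cells stained at seeding with Hoechst33342, BioTracker Green Microtubule Cytoskeleton Dye, MitoTracker Red and Annexin V Alexa Fluor 680. CellPathfinder machine-learning gating classed cells as Hoechst high-intensity objects or normal cells, classed normal cells as having healthy, pyknosed or fragmented nuclei, and classed pyknosed cells as mitotic or apoptotic. Tubulin, mitochondrial-mass and membrane-permeability phenotypes are per cents of the healthy-nucleus cells.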

[1] = 12 h, 1 µM, compound concentration 1 uM, replicate 1
[2] = 12 h, 1 µM, compound concentration 1 uM, replicate 2
[3] = 12 h, 10 µM, compound concentration 10 uM, replicate 1
[4] = 12 h, 10 µM, compound concentration 10 uM, replicate 2
[5] = 24 h, 1 µM, compound concentration 1 uM, replicate 1
[6] = 24 h, 1 µM, compound concentration 1 uM, replicate 2
[7] = 24 h, 10 µM, compound concentration 10 uM, replicate 1
[8] = 24 h, 10 µM, compound concentration 10 uM, replicate 2
[9] = 48 h, 1 µM, compound concentration 1 uM, replicate 1
[10] = 48 h, 1 µM, compound concentration 1 uM, replicate 2
[11] = 48 h, 10 µM, compound concentration 10 uM, replicate 1
[12] = 48 h, 10 µM, compound concentration 10 uM, replicate 2

COc1ccc2c(c1)C(C(=O)N(Cc1ccc(N(C)C)cc1)c1ccc(C(C)C)cc1)CCC2.Cl (configuration not stated)
Population Apoptotic (%) [1]: 57% | Population Fragmented Nuclei (%) [1]: 15% | Population Healthy Nuclei (%) [1]: 72% | Population Hoechst High Intensity Objects (%) [1]: 1% | Population Membrane Permeable-Phenotype (%) [1]: 1% | Population Mitochondria Different-Phenotype (%) [1]: 7% | Population Mitotic Cells (%) [1]: 42% | Population Normal (%) [1]: 98% | Population Pyknosed Nuclei (%) [1]: 11% | Population Tubulin-Different-Phenotype (%) [1]: 22% | Total Cell Count [1]: 163 | Population Apoptotic (%) [2]: 45% | Population Fragmented Nuclei (%) [2]: 20% | Population Healthy Nuclei (%) [2]: 55% | Population Hoechst High Intensity Objects (%) [2]: 5% | Population Membrane Permeable-Phenotype (%) [2]: 5% | Population Mitochondria Different-Phenotype (%) [2]: 15% | Population Mitotic Cells (%) [2]: 54% | Population Normal (%) [2]: 94% | Population Pyknosed Nuclei (%) [2]: 23% | Population Tubulin-Different-Phenotype (%) [2]: 57% | Total Cell Count [2]: 138 | Population Apoptotic (%) [3]: 58% | Population Fragmented Nuclei (%) [3]: 17% | Population Healthy Nuclei (%) [3]: 69% | Population Hoechst High Intensity Objects (%) [3]: 1% | Population Membrane Permeable-Phenotype (%) [3]: 0% | Population Mitochondria Different-Phenotype (%) [3]: 12% | Population Mitotic Cells (%) [3]: 41% | Population Normal (%) [3]: 98% | Population Pyknosed Nuclei (%) [3]: 13% | Population Tubulin-Different-Phenotype (%) [3]: 67% | Total Cell Count [3]: 181 | Population Apoptotic (%) [4]: 53% | Population Fragmented Nuclei (%) [4]: 38% | Population Healthy Nuclei (%) [4]: 51% | Population Hoechst High Intensity Objects (%) [4]: 2% | Population Membrane Permeable-Phenotype (%) [4]: 6% | Population Mitochondria Different-Phenotype (%) [4]: 14% | Population Mitotic Cells (%) [4]: 46% | Population Normal (%) [4]: 97% | Population Pyknosed Nuclei (%) [4]: 10% | Population Tubulin-Different-Phenotype (%) [4]: 77% | Total Cell Count [4]: 148 | Population Apoptotic (%) [5]: 55% | Population Fragmented Nuclei (%) [5]: 11% | Population Healthy Nuclei (%) [5]: 77% | Population Hoechst High Intensity Objects (%) [5]: 1% | Population Membrane Permeable-Phenotype (%) [5]: 0% | Population Mitochondria Different-Phenotype (%) [5]: 5% | Population Mitotic Cells (%) [5]: 44% | Population Normal (%) [5]: 98% | Population Pyknosed Nuclei (%) [5]: 11% | Population Tubulin-Different-Phenotype (%) [5]: 25% | Total Cell Count [5]: 156 | Population Fragmented Nuclei (%) [6]: 19% | Population Healthy Nuclei (%) [6]: 59% | Population Hoechst High Intensity Objects (%) [6]: 3% | Population Membrane Permeable-Phenotype (%) [6]: 2% | Population Mitochondria Different-Phenotype (%) [6]: 11% | Population Normal (%) [6]: 96% | Population Pyknosed Nuclei (%) [6]: 20% | Population Tubulin-Different-Phenotype (%) [6]: 41% | Total Cell Count [6]: 136 | Population Apoptotic (%) [7]: 50% | Population Fragmented Nuclei (%) [7]: 17% | Population Healthy Nuclei (%) [7]: 72% | Population Hoechst High Intensity Objects (%) [7]: 3% | Population Membrane Permeable-Phenotype (%) [7]: 0% | Population Mitochondria Different-Phenotype (%) [7]: 15% | Population Mitotic Cells (%) [7]: 50% | Population Normal (%) [7]: 96% | Population Pyknosed Nuclei (%) [7]: 10% | Population Tubulin-Different-Phenotype (%) [7]: 63% | Total Cell Count [7]: 180 | Population Apoptotic (%) [8]: 42% | Population Fragmented Nuclei (%) [8]: 39% | Population Healthy Nuclei (%) [8]: 55% | Population Hoechst High Intensity Objects (%) [8]: 2% | Population Membrane Permeable-Phenotype (%) [8]: 2% | Population Mitochondria Different-Phenotype (%) [8]: 12% | Population Mitotic Cells (%) [8]: 57% | Population Normal (%) [8]: 97% | Population Pyknosed Nuclei (%) [8]: 4% | Population Tubulin-Different-Phenotype (%) [8]: 85% | Total Cell Count [8]: 148 | Population Apoptotic (%) [9]: 66% | Population Fragmented Nuclei (%) [9]: 17% | Population Healthy Nuclei (%) [9]: 75% | Population Hoechst High Intensity Objects (%) [9]: 1% | Population Membrane Permeable-Phenotype (%) [9]: 1% | Population Mitochondria Different-Phenotype (%) [9]: 3% | Population Mitotic Cells (%) [9]: 33% | Population Normal (%) [9]: 98% | Population Pyknosed Nuclei (%) [9]: 6% | Population Tubulin-Different-Phenotype (%) [9]: 27% | Total Cell Count [9]: 180 | Population Apoptotic (%) [10]: 52% | Population Fragmented Nuclei (%) [10]: 26% | Population Healthy Nuclei (%) [10]: 61% | Population Membrane Permeable-Phenotype (%) [10]: 5% | Population Mitochondria Different-Phenotype (%) [10]: 13% | Population Mitotic Cells (%) [10]: 47% | Population Pyknosed Nuclei (%) [10]: 12% | Population Tubulin-Different-Phenotype (%) [10]: 46% | Total Cell Count [10]: 152 | Population Apoptotic (%) [11]: 71% | Population Fragmented Nuclei (%) [11]: 21% | Population Healthy Nuclei (%) [11]: 71% | Population Hoechst High Intensity Objects (%) [11]: 4% | Population Membrane Permeable-Phenotype (%) [11]: 0% | Population Mitochondria Different-Phenotype (%) [11]: 8% | Population Mitotic Cells (%) [11]: 28% | Population Normal (%) [11]: 95% | Population Pyknosed Nuclei (%) [11]: 7% | Population Tubulin-Different-Phenotype (%) [11]: 71% | Total Cell Count [11]: 203 | Population Apoptotic (%) [12]: 75% | Population Fragmented Nuclei (%) [12]: 45% | Population Healthy Nuclei (%) [12]: 52% | Population Hoechst High Intensity Objects (%) [12]: 0% | Population Membrane Permeable-Phenotype (%) [12]: 3% | Population Mitotic Cells (%) [12]: 25% | Population Normal (%) [12]: 99% | Population Pyknosed Nuclei (%) [12]: 2% | Population Tubulin-Different-Phenotype (%) [12]: 81% | Total Cell Count [12]: 174

— ChEMBL document CHEMBL5058577, “EUbOPEN Chemogenomics Library 2 (Multiplex)” (2022)
